This passage reports Activity and IC50 results from ChEMBL document CHEMBL1149737, “Brominated polyacetylenic acids from the marine sponge Xestospongia muta: inhibitors of HIV protease” (J Nat Prod, 1992).

A word on the IC50: it is the concentration that gives 50% inhibition. Read a high IC50 as weaker potency in that assay.

Active and inactive are the calls of the source. The rule behind the calls is not given here.

The species entered for one experiment is Sus scrofa. In words: Inhibition of pig malic dehydrogenase at 100 ug/ml.
For another experiment, the system named is MOLT-4. Put plainly: Cytotoxicity against human MOLT4 cells. The experiment is classed as functional, cell-based.
Experiment [1] addresses T1, ATP-citrate synthase (Rattus norvegicus) (UniProt P16638).
T1 sequence (whole entry): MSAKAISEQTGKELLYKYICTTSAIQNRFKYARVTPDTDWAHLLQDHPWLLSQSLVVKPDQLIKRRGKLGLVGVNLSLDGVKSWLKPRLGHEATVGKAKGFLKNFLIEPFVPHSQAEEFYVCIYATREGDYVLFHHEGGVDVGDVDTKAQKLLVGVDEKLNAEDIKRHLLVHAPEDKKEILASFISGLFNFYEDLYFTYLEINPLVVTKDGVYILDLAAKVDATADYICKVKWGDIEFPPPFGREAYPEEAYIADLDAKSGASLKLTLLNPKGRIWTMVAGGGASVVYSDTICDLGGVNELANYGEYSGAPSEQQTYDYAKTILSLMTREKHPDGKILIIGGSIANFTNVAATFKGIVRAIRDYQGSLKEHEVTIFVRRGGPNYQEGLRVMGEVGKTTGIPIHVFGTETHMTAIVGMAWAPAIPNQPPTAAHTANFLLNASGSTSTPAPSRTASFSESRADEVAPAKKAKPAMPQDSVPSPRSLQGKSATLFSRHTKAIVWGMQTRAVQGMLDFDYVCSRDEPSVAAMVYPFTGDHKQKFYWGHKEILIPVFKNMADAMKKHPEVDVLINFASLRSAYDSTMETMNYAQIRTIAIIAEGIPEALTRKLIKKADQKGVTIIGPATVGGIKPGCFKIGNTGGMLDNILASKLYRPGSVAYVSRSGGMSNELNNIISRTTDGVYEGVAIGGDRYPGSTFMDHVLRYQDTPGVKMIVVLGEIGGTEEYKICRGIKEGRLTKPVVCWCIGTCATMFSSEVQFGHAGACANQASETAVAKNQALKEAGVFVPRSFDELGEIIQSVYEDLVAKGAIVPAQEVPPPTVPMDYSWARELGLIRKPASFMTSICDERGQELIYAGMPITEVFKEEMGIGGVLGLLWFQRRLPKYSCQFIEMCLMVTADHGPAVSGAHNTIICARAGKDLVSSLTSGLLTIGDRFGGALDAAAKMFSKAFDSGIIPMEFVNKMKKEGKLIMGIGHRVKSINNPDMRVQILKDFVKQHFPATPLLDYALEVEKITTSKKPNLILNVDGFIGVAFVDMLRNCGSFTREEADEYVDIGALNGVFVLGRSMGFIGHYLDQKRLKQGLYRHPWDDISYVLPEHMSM
In words: Inhibition of rat ATP citrate lyase at 100 ug/ml.

The target in a further experiment is Protease (Human immunodeficiency virus 1, UniProt Q9YQ12). Put plainly: Inhibition of HIV1 protease-mediated proteolysis of rabbit muscle lactate dehydrogenase by spectrophotometry. It counts as single protein. In short, it runs like this:
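Purified HIV-1 protease (0.8 µg) with rabbit muscle LDH (0.5–2 mg/ml) in 80 mM Na acetate pH 4.7, 1 mM EDTA, 1 mM DTT, 0.2 M NaCl, 37°, 10–60 min. Aliquots were diluted into 0.1 M K phosphate pH 7.0, 30 min RT. Residual LDH was read as NADH loss at 340 nm (7.6 mM pyruvate, 0.2 mM NADH, 37°) from initial slopes. Controls lacked protease.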

Sequence of Protease (Q9YQ12 whole entry): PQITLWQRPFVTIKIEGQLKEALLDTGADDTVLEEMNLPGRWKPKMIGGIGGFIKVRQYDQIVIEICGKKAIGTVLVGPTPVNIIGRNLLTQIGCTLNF

As for `O=C(O)CCCC#CC#C/C=C/CCCC/C=C/C#CBr`, the outcome (in the experiment listed under Sus scrofa; in experiment [1]) was inactive. Also, in the experiment on MOLT-4, the outcome was Active. Further, the IC50 on Protease worked out at 7 µM.

As for `O=C(O)CCCC#CC#C/C=C/CCCCC#C/C=C/Br`, the result (in the experiment filed under Sus scrofa; in experiment [1]) was inactive. Also, in the experiment with MOLT-4, the outcome was Active. The compound also returned an IC50 against Protease of 8 µM.

`O=C(O)CCCC#C/C=C/CCCC/C=C/C#C/C=C/Br`: the result (in the experiment listed under Sus scrofa; in experiment [1]) was inactive. The outcome with MOLT-4 was Active. For the same compound, the 50% inhibitory concentration (IC50) against Protease stood at 10 µM.

For the compound `COC(=O)CCCC#CC#C/C=C/CCCCCC/C=C/Br`, the result (in the experiment listed under Sus scrofa; in experiment [1]) was inactive. The result in the experiment with MOLT-4 was Active. This compound also registered an IC50 against Protease of 10 µM.

In the case of `O=C(O)CCCC#CC#C/C=C/CC/C=C/C#C/C=C/Br`, the result (in the experiment listed under Sus scrofa; in experiment [1]) was inactive. In the experiment with MOLT-4, the result was Active. For the same compound, at Protease, half-maximal inhibition (IC50) was put at 6 µM.

Take `O=C(O)CCCC#CC#C/C=C/CCCCCC/C=C/Br`: the result (in the experiment listed under Sus scrofa; in experiment [1]) was inactive. In addition, the result with MOLT-4 was Active. At Protease, this compound had an IC50 of 12 µM.
